Source: ChEMBL document CHEMBL3826951, “Discovery of Benzocycloalkane Derivatives Efficiently Blocking Bacterial Virulence for the Treatment of Methicillin-Resistant S. aureus (MRSA) Infections by Targeting Diapophytoene Desaturase (CrtN)” (J Med Chem, 2016)
Converted amounts (≈) assume the structure as drawn. The source made the active and inactive calls. No cut-off for these calls is given here.

Tests used:
[1] = biological target: T1, 4,4'-diapophytoene desaturase (4,4'-diaponeurosporene-forming) (Staphylococcus aureus (strain Newman), UniProt O07855); assay: Inhibition of diapophytoene desaturase in Staphylococcus aureus Newman assessed as reduction in staphyloxanthin pigment formation after 48 hrs by spectrophotometry; set-up: species or system Staphylococcus aureus subsp. aureus str. Newman
T1 sequence (O07855 whole entry): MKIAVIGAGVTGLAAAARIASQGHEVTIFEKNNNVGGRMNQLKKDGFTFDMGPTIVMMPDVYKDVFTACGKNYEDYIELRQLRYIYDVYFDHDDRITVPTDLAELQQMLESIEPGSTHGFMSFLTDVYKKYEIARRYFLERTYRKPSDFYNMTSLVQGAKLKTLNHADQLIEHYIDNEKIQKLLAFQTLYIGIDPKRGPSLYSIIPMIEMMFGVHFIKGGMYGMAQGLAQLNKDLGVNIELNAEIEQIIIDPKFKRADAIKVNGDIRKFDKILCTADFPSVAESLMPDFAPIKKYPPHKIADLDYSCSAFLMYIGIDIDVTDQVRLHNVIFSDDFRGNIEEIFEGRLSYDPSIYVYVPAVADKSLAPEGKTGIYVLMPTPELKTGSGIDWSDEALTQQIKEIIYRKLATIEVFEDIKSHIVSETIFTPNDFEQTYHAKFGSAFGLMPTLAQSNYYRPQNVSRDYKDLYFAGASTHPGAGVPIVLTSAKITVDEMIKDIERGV

Trichophyton rubrum = assay: Antifungal activity against naftifine-sensitive Trichophyton rubrum after 7 days by serial dilution method; type: functional
In short: (§1)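 Broth serial dilution in 96-well plates per NCCLS recommendations. Medium: RPMI 1640 buffered with 0.165 M MOPS. Fungi were ATCC strains or clinical isolates.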

Nannizzia gypsea = assay: Antifungal activity against naftifine-sensitive Microsporum gypseum after 7 days by serial dilution method; type: functional; in short: as §1
[2] = test system: Trichophyton mentagrophytes; assay: Antifungal activity against naftifine-sensitive Trichophyton mentagrophytes after 7 days by serial dilution method; type: functional; in short: as §1
Trichophyton verrucosum = assay: Antifungal activity against naftifine-sensitive Trichophyton verrucosum after 7 days by serial dilution method; type: functional; in short: as §1
[3] = biological target: T1, 4,4'-diapophytoene desaturase (4,4'-diaponeurosporene-forming); assay: Inhibition of 6x-His-tagged Staphylococcus aureus diapophytoene desaturase expressed in Escherichia coli BL21 (DE3) using diapophytoene substrate after overnight incubation
[4] = Aqueous solubility of the compound in water after 24 hrs by HPLC method; type: physicochemical
In short: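 Excess solid stirred in pure water for 24 h, then filtered. Filtrate analysed by HPLC (10 µL injection). Concentration read against a calibration curve of peak area versus concentration, built from methanol solutions at 50–800 µg/mL.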

[5] = biological target: T2, 4,4'-diapophytoene desaturase (4,4'-diaponeurosporene-forming) (Staphylococcus aureus (strain Newman)) (UniProt O07855); assay: Inhibition of diapophytoene desaturase in Staphylococcus aureus Newman assessed as 4,4'-diapophytoene formation by HPLC method; details: Staphylococcus aureus subsp. aureus str. Newman
T2 sequence (whole entry): T1 sequence (O07855 whole entry)

Staphylococcus aureus [6] = assay: Effect on Staphylococcus aureus Newman growth at 0.2 mM after overnight incubation by plate reader method; type: organism-based; details: 200 µM
In short: (§2)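 DMSO stock (20 mM) diluted in TSB to final 0.2 or 0.05 mM, overlaid with paraffin, pre-warmed 4 h at 37 °C. Overnight cultures adjusted to OD600 ~1.0 and inoculated to final OD600 ≈ 0.05. DMSO-matched growth controls. Incubated overnight at 37 °C; OD600 read every 30 min.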

Staphylococcus aureus [7] = assay: Effect on methicillin-resistant Staphylococcus aureus USA400 MW2 growth at 0.05 mM after overnight incubation by plate reader method; type: organism-based; details: 50 µM; in short: as §2
Staphylococcus aureus [8] = assay: Effect on methicillin-resistant Staphylococcus aureus USA300 LAC growth at 0.2 mM after overnight incubation by plate reader method; type: organism-based; details: 200 µM; in short: as §2
Staphylococcus aureus [9] = assay: Effect on methicillin-resistant Staphylococcus aureus Mu 50 growth at 0.05 mM after overnight incubation by plate reader method; type: organism-based, Mu50; details: 50 µM; in short: as §2
Staphylococcus aureus [10] = assay: Sensitization of Staphylococcus aureus Newman to H2O2-induced killing assessed as cell survival at 1 uM pre-incubated for 24 hrs before H2O2 exposure for 30 mins by serial dilution method (reference value: 30.43%); type: functional
Staphylococcus aureus [11] = assay: Sensitization of methicillin-resistant Staphylococcus aureus USA400 MW2 to H2O2-induced killing assessed as cell survival at 1 uM pre-incubated for 24 hrs before H2O2 exposure for 30 mins by serial dilution method (reference value: 14.17%); type: functional
Staphylococcus aureus [12] = assay: Sensitization of methicillin-resistant Staphylococcus aureus USA300 LAC to H2O2-induced killing assessed as cell survival at 1 uM pre-incubated for 24 hrs before H2O2 exposure for 30 mins by serial dilution method (reference value: 15.83%); type: functional
Staphylococcus aureus [13] = assay: Sensitization of methicillin-resistant Staphylococcus aureus Mu 50 to H2O2-induced killing assessed as cell survival at 1 uM pre-incubated for 24 hrs before H2O2 exposure for 30 mins by serial dilution method (reference value: 30.67%); type: functional; details: Mu50
Staphylococcus aureus [14] = assay: Sensitization of Staphylococcus aureus Newman to human whole blood assessed as cell survival at 1 uM after 6 hrs by serial dilution method (reference value: 26.67%); type: functional
Staphylococcus aureus [15] = assay: Sensitization of methicillin-resistant Staphylococcus aureus USA400 MW2 to human whole blood assessed as cell survival at 1 uM after 6 hrs by serial dilution method (reference value: 10.8%); type: functional; details: MW2 USA400, 6 h
Staphylococcus aureus [16] = assay: Sensitization of methicillin-resistant Staphylococcus aureus USA300 LAC to human whole blood assessed as cell survival at 1 uM after 6 hrs by serial dilution method (reference value: 12.17%); type: functional; details: LAC USA300, 6 h
Staphylococcus aureus [17] = assay: Sensitization of methicillin-resistant Staphylococcus aureus Mu 50 to human whole blood assessed as cell survival at 1 uM after 6 hrs by serial dilution method (reference value: 16.11%); type: functional; details: Mu50, 6 h
Staphylococcus aureus [18] = assay: Attenuation of Staphylococcus aureus Newman virulence in BALB/c mouse lethal infection model assessed as mouse survival administered ip every 12 hrs for 108 hrs followed by 2 x 10^7 CFU bacterial challenge after first 12 hrs of compound dosing measured 4 days post challenge; type: functional
In short: (§3)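 Female BALB/c mice, 6-8 weeks old, kept specific pathogen-free. Dosed ip at 50 or 200 mg/kg every 12 h for 108 h (4.5 d). Challenged 12 h after the first dose with 2 × 10^7 CFU S. aureus Newman. Mortality followed; n = 15; log-rank test.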

Staphylococcus aureus [19] = assay: (§4) Attenuation of Staphylococcus aureus Newman virulence in BALB/c mouse systemic infection model assessed as decrease in bacterial survival in kidney at 50 mg/kg, ip administered every 12 hrs for 108 hrs followed by bacterial challenge after first 12 hrs of compound dosing measured 5 days post infection; type: functional
In short: (§5)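 Abscess model in female BALB/c mice, 6-8 weeks old. Dosed ip every 12 h for 108 h; retro-orbital challenge with 1 × 10^7 CFU Newman in 100 µL at 12 h. Sacrificed day 5. Kidneys and hearts homogenised in PBS plus 0.1% Triton X-100 and plated on TSA for CFU. n = 13; two-tailed Mann-Whitney.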

Staphylococcus aureus [20] = assay: as §4, with “heart” for “kidney”; type: functional; in short: as §5
Staphylococcus aureus [21] = assay: Attenuation of Staphylococcus aureus Newman virulence in BALB/c mouse lethal infection model assessed as mouse survival administered ip every 12 hrs for 108 hrs followed by 2 x 10^7 CFU bacterial challenge after first 12 hrs of compound dosing measured 8 days post challenge; type: functional; in short: as §3
Staphylococcus aureus [22] = assay: (§6) Attenuation of methicillin-resistant Staphylococcus aureus USA400 MW2 virulence in BALB/c mouse systemic infection model assessed as decrease in bacterial burden in liver at 50 mg/kg, ip administered every 12 hrs for 108 hrs followed by bacterial challenge after first 12 hrs of compound dosing measured 5 days post infection; type: functional
In short: (§7)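 Female BALB/c mice, 6-8 weeks old. Dosed ip every 12 h for 108 h. Challenged with 100 µL at 12 h: 1.6 × 10^8 CFU Mu50 or 4 × 10^7 CFU USA400 MW2. Sacrificed 5 days post-infection. Livers and kidneys homogenised in PBS/0.1% Triton X-100, serially plated on TSA, CFU counted; two-tailed Mann-Whitney.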

Staphylococcus aureus [23] = assay: as §6, with “survival” for “burden”, “kidney” for “liver”, “200” for “50”; type: functional; in short: as §7
Staphylococcus aureus [24] = assay: as §6, with “survival” for “burden”, “kidney” for “liver”; type: functional; in short: as §7
Staphylococcus aureus [25] = assay: as §6, with “Mu 50” for “USA400 MW2”, “survival” for “burden”; type: functional, Mu50; in short: as §7
Staphylococcus aureus [26] = assay: (§8) Attenuation of methicillin-resistant Staphylococcus aureus Mu 50 virulence in BALB/c mouse systemic infection model assessed as decrease in bacterial survival in kidney at 200 mg/kg, ip administered every 12 hrs for 108 hrs followed by bacterial challenge after first 12 hrs of compound dosing measured 5 days post infection; type: functional, Mu50; in short: as §7
Staphylococcus aureus [27] = assay: as §8, with “50” for “200”; type: functional, Mu50; in short: as §7

CN(C/C=C/c1ccccc1)Cc1ccc2c(c1)CCC2
IC50 [1]: 808 nM

CC(=O)N1CCN(c2ccc(OCC3COC(Cn4ccnc4)(c4ccc(Cl)cc4Cl)O3)cc2)CC1 (centres undefined) [KETOCONAZOLE]
MIC=<80 (Trichophyton rubrum): 0.5 µg/mL (≈ 0.941 µM) | MIC=<80 (Nannizzia gypsea): 2 µg/mL (≈ 3.76 µM) | MIC=<80 [2]: 0.0625 µg/mL (≈ 0.118 µM) | MIC=<80 (Trichophyton verrucosum): 0.0625 µg/mL (≈ 0.118 µM)

CN(C/C=C/c1ccccc1)Cc1ccc2c(c1)CCCCC2
IC50 [1]: 202 nM

CN(C/C=C/c1cccc([N+](=O)[O-])c1)Cc1ccc2c(c1)CCCCC2
IC50 [1]: > 1000 nM

CN(C/C=C/c1ccc(C(F)(F)F)cc1)Cc1ccc2c(c1)CCCC2.Cl
IC50 [1]: 1.9 nM | IC50 [3]: 500 nM | solubility at 24 h [4]: 690 µg/mL

CN(C/C=C/c1ccc(F)cc1)Cc1ccc2c(c1)CCCCC2
IC50 [1]: 39.4 nM

CN(C/C=C/C=C/c1ccccc1)Cc1ccc2c(c1)CCCCC2
IC50 [1]: 12.2 nM

Cc1cccc(/C=C/CN(C)Cc2ccc3c(c2)CCCCC3)c1
IC50 [1]: 770 nM

C[C@@H](c1ncncc1F)[C@](O)(Cn1cncn1)c1ccc(F)cc1F [VORICONAZOLE]
MIC=<80 (Trichophyton rubrum): 0.03125 µg/mL (≈ 0.0895 µM) | MIC=<80 (Nannizzia gypsea): 0.25 µg/mL (≈ 0.716 µM) | MIC=<80 [2]: 0.03125 µg/mL (≈ 0.0895 µM) | MIC=<80 (Trichophyton verrucosum): 0.03125 µg/mL (≈ 0.0895 µM)

CC(C)N(C/C=C/c1ccccc1)Cc1ccc2c(c1)CCCCC2
IC50 [1]: > 10000 nM

COc1ccc(/C=C/CN(C)Cc2ccc3c(c2)CCCC3)cc1
IC50 [1]: 12.2 nM

CN(C/C=C/c1ccc(Cl)cc1)Cc1ccc2c(c1)CCCC2
IC50 [1]: 12.8 nM

CN(C/C=C/c1ccccc1)Cc1cccc2c1CCC2
IC50 [1]: > 2500 nM

CN(C/C=C/c1ccc(Cl)cc1)Cc1ccc2c(c1)CCCCC2
IC50 [1]: 8.8 nM

C(=C\c1ccccc1)/CNCc1ccc2c(c1)CCCCC2
IC50 [1]: > 10000 nM

CN(CC#Cc1ccccc1)Cc1ccc2c(c1)CCCCC2
IC50 [1]: > 1250 nM

COc1ccc(/C=C/CN(C)Cc2ccc3c(c2)CCCCC3)cc1.Cl
inhibition [5]: Active | solubility at 24 h [4]: 4240 µg/mL | Activity (Staphylococcus aureus [6]): Non-toxic | Activity (Staphylococcus aureus [7]): Non-toxic | Activity (Staphylococcus aureus [8]): Non-toxic | Activity (Staphylococcus aureus [9]): Non-toxic | survival at 1 µM (Staphylococcus aureus [10]): 0.83% | survival at 1 µM (Staphylococcus aureus [11]): 0.96% | survival at 1 µM (Staphylococcus aureus [12]): 0.98% | survival at 1 µM (Staphylococcus aureus [13]): 4.44% | survival at 1 µM (Staphylococcus aureus [14]): 1.83% | survival at 1 µM (Staphylococcus aureus [15]): 0.2% | survival at 1 µM (Staphylococcus aureus [16]): 0.95% | survival at 1 µM (Staphylococcus aureus [17]): 0.4% | Survival (Staphylococcus aureus [18]): 83% | Activity (Staphylococcus aureus [19]): 1.17 log10CFU | Activity (Staphylococcus aureus [20]): 1.62 log10CFU | Survival (Staphylococcus aureus [21]): >60% | Activity (Staphylococcus aureus [22]): 3.87 log10CFU | Activity (Staphylococcus aureus [23]): 99.5% | Activity (Staphylococcus aureus [24]): 99.5% | Activity (Staphylococcus aureus [25]): 2.44 log10CFU | Activity (Staphylococcus aureus [26]): 2.27 log10CFU | Activity (Staphylococcus aureus [27]): 0.99 log10CFU | MIC=<80 (Trichophyton rubrum): 8 µg/mL | MIC=<80 (Nannizzia gypsea): 16 µg/mL | MIC=<80 [2]: 8 µg/mL | MIC=<80 (Trichophyton verrucosum): 8 µg/mL

CN(C/C=C/c1ccco1)Cc1ccc2c(c1)CCCCC2
IC50 [1]: > 2500 nM

CN(C/C=C/c1ccc([N+](=O)[O-])cc1)Cc1ccc2c(c1)CCCC2
IC50 [1]: 94.5 nM
